Calls of active or inactive are those of the source. The calls are words filed in the database; no cut-off is given here.
Legend:
MDA-MB-231 [1] = assay: Growth inhibition of human MDA-MB-231 cells at 250 uM after 48 hrs by cell proliferation assay; type: functional, cell-based
Summary of the method: (§1)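 MDA-MB-231 breast adenocarcinoma cells at 5 × 10^3 per well in a 96-well microplate. Compounds were dissolved in DMSO and applied for 48 h, including a 250 μM level. Viability was measured with the EZ-CyTox kit as A450.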

[2] = Growth inhibition of rat 3Y1 cells at 250 uM after 48 hrs by cell proliferation assay; type: cell-based; details: 3y1, 48 h
Summary of the method: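 Cells seeded in 96-well plates at 5 × 10^3 per well. Compounds dissolved in DMSO and applied for 48 h. Viability read with an EZ-CyTox cell viability kit by absorbance at 450 nm.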

K562 [3] = assay: Growth inhibition of human K562 cells at 250 uM after 48 hrs by cell proliferation assay; type: functional, cell-based
Summary of the method: (§2)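 K562 leukemia cells seeded at 3 × 10^4 per well in 96-well plates and exposed for 48 h to compounds in DMSO, including 250 μM. Readout was EZ-CyTox cell viability reagent with absorbance at 450 nm.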

Hep 3B2 = assay: Growth inhibition of human Hep3B cells at 250 uM after 48 hrs by cell proliferation assay; type: functional, cell-based
Summary of the method: (§3)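 Hep3B hepatocellular carcinoma cells plated at 5 × 10^3 per well in 96-well format. Treatment with DMSO-dissolved compounds, including 250 μM, lasted 48 h. Proliferation was read with the EZ-CyTox kit by A450.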

HL-60 [4] = assay: Growth inhibition of human HL60 cells at 250 uM after 48 hrs by cell proliferation assay; type: functional, cell-based
K562 [5] = assay: Growth inhibition of human K562 cells after 48 hrs by cell proliferation assay; type: functional, cell-based; details: K562, 48 h; summary of the method: as §2
HL-60 [6] = assay: Growth inhibition of human HL60 cells after 48 hrs by cell proliferation assay; type: functional, cell-based; details: HL-60, 48 h
[7] = Growth inhibition of rat 3Y1 cells after 48 hrs by cell proliferation assay; type: cell-based; details: 3Y1, 48 h
Summary of the method: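 Rat 3Y1 fibroblasts seeded at 5 × 10^3 per well in 96-well plates and exposed 48 h to DMSO-dissolved test compounds. Proliferation was quantified with the EZ-CyTox viability kit by absorbance at 450 nm.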

MDA-MB-231 [8] = assay: Growth inhibition of human MDA-MB-231 cells after 48 hrs by cell proliferation assay; type: functional, cell-based; details: MDA-MB-231, 48 h; summary of the method: as §1
[9] = Growth inhibition of human Hep3B cells after 48 hrs by cell proliferation assay; type: functional, cell-based, Hep 3B2; summary of the method: as §3

| SMILES | growth inhibition (GI) (MDA-MB-231 [1]) | growth inhibition (GI) [2] | growth inhibition (GI) (K562 [3]) | growth inhibition (GI) (Hep 3B2) | growth inhibition (GI) (HL-60 [4]) | IC50 (K562 [5]) | IC50 (HL-60 [6]) | IC50 [7] | IC50 (MDA-MB-231 [8]) | IC50 [9] |
| --- | --- | --- | --- | --- | --- | --- | --- | --- | --- | --- |
| CC(=O)N1c2ccccc2[C@]2(O)C[C@@H]3C(=O)N[C@@H](CC(C)C)C(=O)N3[C@H]12 [PROTUBONINE A] | inactive | Not Active | inactive | inactive | inactive | – | – | – | – | – |
| CC(=O)O[C@@]12C[C@@H]3C(=O)N[C@@H](CC(C)C)C(=O)N3[C@@H]1N(C(C)=O)c1ccccc12 [PROTUBONINE B] | inactive | Not Active | inactive | inactive | inactive | – | – | – | – | – |
| CCC(C)[C@@H]1NC(=O)[C@@H](Cc2ccccc2)n2c1nc1c(c2=O)C=CC=CO1 (stereo not given in full) [PROTUBOXEPIN A] | – | – | – | – | – | 250 µM | 75 µM | 180 µM | 130 µM | 150 µM |

Source: ChEMBL document CHEMBL1799980, “Protuboxepins A and B and protubonines A and B from the marine-derived fungus Aspergillus sp. SF-5044” (J Nat Prod, 2011)
